Experimental data as given in ChEMBL document CHEMBL1133861, “A novel class of highly potent, selective, and non-peptidic inhibitor of Ras farnesyltransferase (FTase)” (Bioorg Med Chem Lett, 2001).

Assays:
[1] = system: EJ; experiment: Percent inhibition of tumor growth relative to control tumors in tumor xenograft nude mice (with p<0.001 compared to control) against EJ at a dose of 40 mg/kg, bid on day 15;Regression.; format: functional, organism-based; design: dose 40 mg/kg; details: Homo sapiens
Summary of the method: (§1)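 Female athymic BALB/c nu/nu mice, 5–7 weeks old, acclimated ≥1 week, inoculated s.c. intrascapularly with 10^7 tumor cells. Tumour volume measured in three dimensions every three days as 1/6·π·L·W·H. At ~100 mm3 mice randomised, 8 per group (Day 0). Dosing by gastric gavage twice daily from Day 1 for 21 days; vehicle 0.9% saline. Ulcerated tumours excluded; Student's t-test.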

[2] = system: EJ; experiment: Percent inhibition of tumor growth relative to control tumors in tumor xenograft nude mice (with p<0.001 compared to control) against EJ at a dose of 60 mg/kg, bid on day 15;Regression.; format: functional, organism-based; design: dose 60 mg/kg; details: Homo sapiens; summary of the method: as §1
[3] = target: T1, Protein farnesyltransferase (Homo sapiens, UniProt P49354+P49356); experiment: Inhibition of farnesyltransferase activity against H-Ras; format: protein-complex assay
Summary of the method: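 FTase (16.6 nM) incubated 30 min at 37 °C with H-Ras substrate, [3H]farnesyl pyrophosphate and serially diluted compound. Buffer: 50 mM HEPES pH 7.4, KCl, MgCl2, ZnCl2, 0.5% N-octylglucoside, 10 mM DTT. Reactions quenched with 10% HCl in ethanol. Farnesylated Ras captured on glass-fiber filters and scintillation counted. IC50 is the concentration halving [3H]FPP incorporation; mean of three experiments.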

[4] = target: Geranylgeranyl transferase type I (Homo sapiens, UniProt P49354+P53609); experiment: Inhibition of Geranylgeranyl transferase type I; format: protein-complex assay
[5] = target: T1, Protein farnesyltransferase; experiment: Inhibition of farnesyltransferase activity against K-Ras; format: protein-complex assay
Summary of the method: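 K-Ras used as acceptor substrate with FTase (16.6 nM) and [3H]FPP plus serially diluted inhibitor, 30 min at 37 °C, in HEPES pH 7.4 buffer with Mg2+, Zn2+, KCl, octylglucoside and DTT. Stopped with acidic ethanol, then filter binding and scintillation counting of labeled K-Ras. IC50 is 50% reduction of [3H]FPP transfer; mean of three determinations.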

[6] = system: HT-29; experiment: Inhibition of anchorage independent growth of human tumor cell line HT-29 K-ras-transformed in soft agar; format: functional
Summary of the method: (§2)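 Cells adapted 2–3 days in DMEM + 10% FBS after thawing. Bottom layer 0.5% agar with DMEM/FBS and compound; top layer 0.33% agar with compound, cells at 2–5×10^3 cells/mL. Colonies counted by microscope after two weeks in humidified CO2 incubator. GI50 from plot of % colony growth versus log10 concentration for each cell line.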

[7] = system: HCT-116; experiment: Inhibition of anchorage independent growth of human tumor cell line HCT116 K-ras-transformed in soft agar; format: functional; summary of the method: as §2
[8] = system: T-24; experiment: Inhibition of anchorage independent growth of human tumor cell line T24 H-ras-transformed in soft agar; format: functional; summary of the method: as §2
[9] = system: EJ; experiment: Inhibition of anchorage independent growth of human tumor cell line EJ H-ras-transformed in soft agar; format: functional; summary of the method: as §2
[10] = system: A549; experiment: Inhibition of anchorage independent growth of human tumor cell line A549 K-ras-transformed in soft agar; format: functional; summary of the method: as §2
[11] = system: HCT-116; experiment: Percent inhibition of tumor growth relative to control tumors in tumor xenograft nude mice against HCT116 at a dose of 40 mg/kg, bid on day 21;p<0.001.; format: functional, Homo sapiens; details: Mus musculus, HCT-116, 504 h; summary of the method: as §1
[12] = system: HCT-116; experiment: Percent inhibition of tumor growth relative to control tumors in tumor xenograft nude mice against HCT116 at a dose of 60 mg/kg, bid on day 21;p<0.001; format: functional, Homo sapiens; details: Mus musculus, HCT-116, 504 h; summary of the method: as §1
[13] = system: EJ; experiment: Percent inhibition of tumor growth relative to control tumors in tumor xenograft nude mice against EJ at a dose of 20 mg/kg, bid on day 15;p<0.001; format: functional, Homo sapiens; details: Mus musculus, 360 h; summary of the method: as §1

| Structure (SMILES) | IC50 [3] [nM] | IC50 [4] [nM] | IC50 [5] [nM] | further results |
| --- | --- | --- | --- | --- |
| CN1CCN(C(=O)c2cn(Cc3cncn3Cc3ccc4c(c3)OCO4)cc2-c2cccc3ccccc23)CC1 [listing 1 of 3 here] |  |  |  | inhibition [1]: Regression; inhibition [2]: Regression |
| COCCN(C)C(=O)c1cn(Cc2cncn2Cc2ccc3c(c2)OCO3)cc1-c1cccc2ccccc12 |  | 10000 |  |  |
| CN1CCN(C(=O)c2cn(Cc3cncn3Cc3ccc4c(c3)OCO4)cc2-c2cccc3ccccc23)CC1 [listing 2 of 3 here] | 0.9 | 16000 |  |  |
| CN1CCN(C(=O)c2cn(Cc3cncn3Cc3ccc4c(c3)OCO4)cc2-c2cccc3ccccc23)CC1 [listing 3 of 3 here] |  |  |  | GI50 [6]: 4.5 nM; GI50 [7]: 17.6 nM; GI50 [8]: 0.45 nM; GI50 [9]: 0.56 nM; GI50 [10]: 1.2 nM; inhibition in vivo at 40 mg/kg [11]: 43%; inhibition in vivo at 60 mg/kg [12]: 55%; inhibition in vivo at 20 mg/kg [13]: 78% |
| O=C(c1cn(Cc2cnc[nH]2)cc1-c1ccccc1)N1CCOCC1 | 2000 |  |  |  |

The next lines start with results.

| IC50 [3] [nM] | IC50 [4] [nM] | IC50 [5] [nM] | Structure (SMILES) | further results |
| --- | --- | --- | --- | --- |
| 3 | > 100000 | 100 | Cn1cncc1Cn1cc(C(=O)N2CCOCC2)c(-c2cccc3ccccc23)c1 |  |
|  |  | 1830 | O=C(c1cn(Cc2c[nH]cn2)cc1-c1cccc2ccccc12)N1CCOCC1 |  |
| 1.5 |  | 2.1 | O=C(c1cn(Cc2cncn2Cc2ccccc2)cc1-c1cccc2ccccc12)N1CCOCC1 |  |
| 500 |  |  | CCOC(=O)c1cn(Cc2c[nH]cn2)cc1-c1cccc2ccccc12 |  |
| 0.9 | 12000 |  | O=C(c1cn(Cc2cncn2Cc2ccc3c(c2)OCO3)cc1-c1cccc2ccccc12)N1CCOCC1 |  |
